The list is not random: actives were taken first. Their share in the collection is about 4.3%.
SR-BI DiI inh: blocks mouse SR-BI lipid uptake from DiI-HDL; actives 0.96% (n = 320,000); inhibition, % at 12.5 µM; ldlA[mSR-BI] CHO cells, DiI-HDL uptake fluorescence, 3 h; AID 488896; Q61009;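 active = mean replicate inhibition of at least 70% and a set share of replicates each scoring 70 or more; inconclusive = meets just one of the two criteria; inactive = fails both criteria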;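 note: 0% = median of neutral control wells and 100% = median of positive control wells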
Target sequence (Q61009 whole entry, looked up): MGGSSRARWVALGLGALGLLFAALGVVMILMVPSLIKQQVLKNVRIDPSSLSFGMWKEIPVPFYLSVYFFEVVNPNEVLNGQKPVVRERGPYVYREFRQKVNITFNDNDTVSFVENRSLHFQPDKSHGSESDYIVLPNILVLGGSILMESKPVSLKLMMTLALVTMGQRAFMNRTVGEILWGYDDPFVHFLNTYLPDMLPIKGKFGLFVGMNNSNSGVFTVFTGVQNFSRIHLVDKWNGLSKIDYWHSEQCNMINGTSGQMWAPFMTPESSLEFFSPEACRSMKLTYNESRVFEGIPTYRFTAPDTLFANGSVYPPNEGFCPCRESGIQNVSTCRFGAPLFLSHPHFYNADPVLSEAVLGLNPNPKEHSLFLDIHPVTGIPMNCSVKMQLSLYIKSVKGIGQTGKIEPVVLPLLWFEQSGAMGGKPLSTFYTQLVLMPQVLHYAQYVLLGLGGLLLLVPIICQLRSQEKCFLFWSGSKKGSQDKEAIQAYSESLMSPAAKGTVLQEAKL
Lipid droplet: hepatic lipid droplet formation modulation | AML12 mouse hepatocytes, oleate lipid droplets, BODIPY imaging | inhibition, % at 6.5 µM | actives 0.4% (n = 240,000) | AID 1656;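 active = lipid droplet intensity inhibited by at least 50%, with more than 500 cells counted; inconclusive = wells with under 300 cells, treated as cytotoxic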
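Test system: AML12 mouse liver cells; schedule: overnight exposure; technique: high-content imaging of BODIPY-stained droplets and DAPI nuclei; read-out: % inhibition of corrected integrated BODIPY droplet signal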
SMARCA2 activ: increases SMARCA2 function in MMTV reporter cells | activation, % at 9.1 µM | actives 1% (n = 370,000) | MG213 cells, MMTV-luciferase reporter, dexamethasone, overnight; in the data active = activation above about 7.8%;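 note: 0% = vehicle wells and 100% = reference activator wells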
Yeast superoxide: caloric restriction mimetics inhibiting age-related superoxide in yeast | S. cerevisiae aged cells, superoxide DHE fluorescence; active compounds read low | superoxide response (% of plate mean), % at 10 µM | actives 0.18% (n = 330,000) | AID 2690;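 active = superoxide response under a set limit, about three screen SD below normal, cut at about 65% in these data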;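 note: yeast aged for seven days with compound at 30 °C before DHE staining; 100% = average MFI of all compound-treated wells on the plate with controls excluded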
SR-BI uptake up: enhances SR-BI lipid uptake from DiI-HDL; activation, % at 12.5 µM; AID 504775; actives 0.096% (n = 320,000); CHO ldlA[mSR-BI] cells, DiI-HDL uptake fluorescence, 3 h; 100 = double the neutral-control signal;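 active = mean replicate activation of at least 60% and every replicate at or above 60%; inconclusive = mean or all-replicate condition met, but not both; inactive = mean below 60% and not all replicates reaching 60%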;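 note: 0% = median plate neutral-control signal and 100% = twice that signal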
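Material – SR-BI-overexpressing, LDLR-lacking CHO cells · Medium – BSA-supplemented, HEPES-buffered Ham's F12, pH 7.4 · Doses – single concentration · Times – compound with DiI-HDL co-incubation, 3 h at 37 °C · Measured by – bottom-read fluorescence, 550/595 nm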
AHR activator: human AHR activation; actives 2.5% (n = 320,000); activation, % at 5 µM; AHR-responsive luciferase reporter cells, luminescence; AID 2796; P35869; in the data active = activation above about 47%;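 note: 0% = vehicle wells and 100% = reference agonist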
DiI quencher: DiI fluorescence quenching in cell-free counter-screen; shares compounds with SR-BI DiI inh; cell-free DiI-HDL fluorescence quenching, 30 min; AC50, µM (highest dose often 35 µM), for inactives: top-dose activity change, negative = quenching; actives 20% (n = 470);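 active = quenching, a falling signal, with AC50 below a set limit tied to the top valid dose, actives reach about 32 µM in these data; inconclusive = no clear call, values can overlap the other calls; inactive = rising signal, and the rest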
An asterisk follows results filed as active; i = inactive; ? = inconclusive; · = no result given.

SMILES | SR-BI DiI inh | Lipid droplet | SMARCA2 activ | Yeast superoxide | SR-BI uptake up | AHR activator | DiI quencher
CCOc1ccc(C=Nn2c(-c3ccc(F)cc3)n[nH]c2=S)cc1 | · | · | -2.4 | · | · | · | ·
Cc1cc(=O)oc2cc(OCC(=O)N3CCN(C(=O)C4COc5ccccc5O4)CC3)c(Cl)cc12 (stereo unspecified) | 79.8* | -9.4 | 6.9 | 109.9 | -79.8 | -3.8 | -4.5%
Cc1ccccc1CN1CCN(C(=O)c2ccc(S(=O)(=O)NCc3ccco3)cc2)CC1 | 63.7 | · | -3.5 | 115.1 | -63.7 | -2.7 | -2.5%
O=C(Nc1ccccc1N1CCOCC1)c1cc2ccccc2o1 | · | 20.1 | 0.6 | 105.3 | · | 9.7 | ·
COc1cc(NC(=O)c2cc(-n3cnnc3)ccc2Cl)cc(OC)c1 | 43.6 | 12.0 | 0.3 | 89.0 | -43.6 | 12.4 | -1.8%
O=C(N/N=C/c1cccc([N+](=O)[O-])c1)c1cc(-c2ccc3c(c2)OCO3)n[nH]1 | -3.1 | -7.8 | -1.7 | 101.8 | 3.1 | 20.4 | ·
O=C(NCc1ccco1)c1cnc2sccn2c1=O | -10.4 | -5.5 | -0.3 | 99.3 | 10.4 | -1.8 | ·
O=C(NCCn1cc(SCc2ccccc2)c2ccccc21)c1c(F)cccc1F | ? | -12.3 | -0.9 | 108.3 | -70.6 | 4.8 | -12.2%
CC(C)c1cc(CNC(=O)C2CCC(=O)N(CCc3ccc(Cl)cc3)C2)on1 (stereo unspecified) | 78.4* | -3.7 | -0.6 | 95.2 | -78.4 | 0.6 | -1.2%
CCC(C)(C)NC(=O)C(c1ccc(C)cc1)N(Cc1cccs1)C(=O)c1ccc2c(c1)OCCO2 (stereo unspecified) | 76.5* | · | -1.1 | 104.3 | -76.5 | 1.4 | 6.3%
CC(C)(C)OC(=O)N1CCC[C@@H]1C(=O)N1CCC[C@H]1C(=O)NCc1ccccc1 | · | · | -1.1 | · | · | · | ·
COc1ccc(-c2ncn(CCc3ccccc3OC)c2CC(C)C)cc1 | · | · | -9.4 | · | · | · | ·
Cc1ccc(S(=O)(=O)NCC2CCN(C(=O)C(=O)c3cccs3)CC2)cc1 | · | · | 5.2 | · | · | · | ·
O=C(CC1SC(=Nc2ccccc2)N(CCO)C1=O)Nc1ccccc1 (stereo unspecified) | 26.5 | 0.4 | -0.8 | 98.8 | -26.5 | 1.1 | ·
Cc1ccc2nc(-c3ccccc3)cc(C(=O)N3CCN(c4ccccc4O)CC3)c2c1 | 34.7 | · | 1.7 | 97.2 | -34.7 | 20.8 | -11.4%
Cc1ccc(S(=O)(=O)N2CCCC(C(=O)Nc3c(C)n(C)n(-c4ccccc4)c3=O)C2)cc1 (stereo unspecified) | · | · | -2.0 | · | · | · | ·
COC(=O)C1=C(C)N(C)C(=NCc2ccccc2)NC1c1ccccc1C(F)(F)F (stereo unspecified) | · | · | -3.5 | · | · | · | ·
O=C(Nc1ccc(-c2csc(Nc3ccccc3)n2)cc1)c1cccc(C(F)(F)F)c1 | 113.7* | 7.4 | -0.6 | 103.9 | -113.7 | 1.8 | 1.54µM*
C=CCN(CC#CC1=CCCCC1)Cc1ccccc1 | · | · | 7.0 | · | · | · | ·
CC(C)(C)OC(=O)N1CSC[C@H]1C(=O)NC[C@H](CC(=O)O)c1ccc(Cl)cc1 | 78.2* | 1.5 | -1.9 | 103.5 | -78.2 | 8.5 | -3.6%
COc1ccccc1C(=O)NCCn1cc(SCC(=O)Nc2nnc(C)s2)c2ccccc21 | 44.2 | · | 0.0 | 100.0 | -44.2 | 4.2 | 0.0%
COc1ccc(CCNC(=O)c2ccc3c(c2)N(Cc2ccc(F)cc2)CCS3)c(OC)c1 | 82.0* | 9.3 | -4.3 | 91.9 | -82.0 | 10.0 | -12.4%
Cc1cc(-c2n[nH]c(=S)n2N=Cc2c3ccccc3cc3ccccc23)n[nH]1 | · | · | -4.0 | · | · | · | ·
N#Cc1ccccc1S(=O)(=O)N1CCN(C(=O)C2CC(=O)N(c3ccc4c(c3)OCCO4)C2)CC1 (stereo unspecified) | -0.8 | · | -2.4 | 104.9 | 0.8 | 2.1 | -10.3%
CCOc1ccc(NC(=O)CN(C)C(=O)c2ccc(OCc3ccccc3)c(OC)c2)cc1OCC | 59.6 | · | 7.3 | 99.8 | -59.6 | 8.1 | ·
SMILES | SR-BI DiI inh | Lipid droplet | SMARCA2 activ | Yeast superoxide | SR-BI uptake up | AHR activator | DiI quencher
COC(=O)Cc1cc(=O)[nH]c(Nc2nc3ccccc3o2)n1 | 8.6 | 9.2 | 2.6 | 93.0 | -8.6 | 38.0 | ·
CCCCN(Cc1ccccc1)c1ncnc2nc[nH]c12 | 74.3* | 5.8 | · | 98.2 | -74.3 | 11.4 | 0.1%
CC(C)(C)C(=O)Nc1sc2c(c1-c1nc3ccccc3[nH]1)CCCC2 | 104.3* | 24.8 | -1.7 | 119.6 | -104.4 | 8.7 | 8.97µM*
CCNC(=S)N1CCn2c(nc3ccccc32)C1 | -16.6 | 12.8 | -0.6 | 96.0 | 16.6 | -2.8 | ·
COc1ccc(CCNC(=O)c2ccc3c(c2)N(Cc2ccc(C)cc2)CCS3)cc1OC | 75.3* | 39.3 | · | 92.4 | -75.3 | 2.8 | -10.1%
C=CCN1C(=O)[C@H](CC(=O)NCCCCc2ccccc2)[C@@]2(C(=O)OCC)CCCC=C12 | · | · | -1.7 | · | · | · | ·
CCOC(=O)C1CCCN(C(=O)c2cc(COc3ccc(C)nc3)on2)C1 (stereo unspecified) | -15.1 | -5.8 | -1.6 | 111.0 | 15.1 | · | -1.2%
Cc1ccc(CNC(=O)c2ccc(N3CCC4(CC3)CC(c3cccc(Br)c3)=NO4)c([N+](=O)[O-])c2)cc1 | 80.8* | · | -0.2 | 104.9 | -80.8 | 0.4 | -2.2%
CC(C(=O)NCc1ccccc1)N(Cc1ccccc1Cl)C(=O)c1snc(C(N)=O)c1N (stereo unspecified) | 84.4* | -5.1 | -2.0 | 98.7 | -84.4 | -0.3 | 2.3%
O=C(CCc1ccccc1)N[C@H]1[C@H](OC(=O)c2ccco2)CCC[C@]12C(=O)N(Cc1ccccc1)c1ccccc12 | · | · | -2.8 | · | · | · | ·
O=C(Nc1ccc(N2CCOCC2)cc1)c1ccncc1 | -6.3 | 8.7 | 1.9 | 96.9 | 6.3 | 8.0 | ·
CCOC(=O)C(C)(C)Sc1nc2c(cnn2-c2ccc(F)cc2)c(=O)[nH]1 | 76.6* | · | -4.1 | 102.5 | -76.6 | 0.1 | -5.6%
COc1cccc(-c2csc(N3CCN(C(=S)Nc4cccc(Cl)c4)CC3)n2)c1 | 78.8* | · | -3.7 | 95.5 | -78.8 | 22.8 | -5.8%
CN(C(=O)c1cc(-n2cnnc2)ccc1Cl)c1ccccc1 | -11.0 | 3.0 | 5.0 | 102.1 | 11.0 | 4.5 | -3.3%
Cc1ccccc1-c1cc(C(=O)NCc2cccc(Br)c2)nn1CC1CC(c2cccc([N+](=O)[O-])c2)=NO1 (stereo unspecified) | 33.6 | · | -0.3 | 89.9 | -33.6 | -0.1 | -0.6%
Cc1ccc(S(=O)(=O)NCc2ccc(C(=O)NCCc3ccc(S(N)(=O)=O)cc3)cc2)cc1 | 92.3* | 6.3 | -3.3 | 100.4 | -92.3 | 13.3 | 4.8%
